Laboratory results as given in ChEMBL document CHEMBL1149087, “Anticancer and antimalarial efficacy and safety of artemisinin-derived trioxane dimers in rodents” (J Med Chem, 2004).
Structures can show the parent of a compound that is named as a salt.

What was measured:
Mus musculus [1] = species: Mus musculus; test: Compound was tested for weight gain in mice; markedly reduced; format: functional, organism-based
Plasmodium falciparum = test: In vitro antimalarial activity for Plasmodium falciparum NF54 infected mice (Mus musculus); format: functional, organism-based
Outline: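 In vitro antimalarial assay run in quadruplicate, with artemisinin as concurrent control (n = 3). EC50 taken from fitted dose-response curves.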

[2] = Therapeutic index expressed as maximum tolerated / ED50 intravenously was determined; details: iv; read-out: Therapeutic index
Outline: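 Therapeutic index calculated as maximum tolerated single ip dose in mice divided by iv ED50 (mg/kg/day × 4).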

Mus musculus [3] = test: Compound was tested for number of animals that remain safe when administered intraperitoneally in mice (dose 125 mg/kg); deaths 0/3
Mus musculus [4] = test: Compound was tested for number of animals that remain safe when administered intraperitoneally in mice (dose 250 mg/kg); deaths 1/3
Mus musculus [5] = test: Compound was tested for number of animals that remain safe when administered intraperitoneally in mice (dose 500 mg/kg); deaths 3/3
C2G cell line = test: Inhibitory concentration to inhibit growth of C2G prostate cancer cell line by using MTT assay; format: functional, cell-based, Homo sapiens; details: Mus musculus
Outline: (§1)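 TRAMP mouse prostate cancer clonal lines, seeded at 2.5×10^4 (C1A), 2.0×10^4 (C2D, C2G) or 1.5×10^4 (C2H) cells/mL. Grown in DMEM high glucose with 10% FBS, insulin, pen-strep and 10^-8 M dihydrotestosterone at 37 °C, 5% CO2. After 24 h, switched to phenol-free medium with ethanol-dissolved compound. MTT read-out at 0, 24, 48 and 72 h: 4 h MTT, then SDS/HCl solubilisation overnight.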

TRAMP-C1A = test: Inhibitory concentration to inhibit growth of C1A prostate cancer cell line by using MTT assay; format: functional, cell-based; details: Mus musculus; outline: as §1
C2D cell line = test: Inhibitory concentration to inhibit growth of C2D prostate cancer cell line by using MTT assay; format: functional, cell-based, Homo sapiens; details: Mus musculus; outline: as §1
Mus musculus [6] = test: Compound was tested for number of animals that remain safe when administered intraperitoneally in mice (total no of deaths =125); 0/3; format: functional
Mus musculus [7] = test: Compound was tested for number of animals that remain safe when administered intraperitoneally in mice (total no of deaths =250); 0/3; format: functional
Mus musculus [8] = test: Compound was tested for number of animals that remain safe when administered intraperitoneally in mice (total no of deaths =500); 1/3; format: functional
Mus musculus [9] = test: Compound was tested for number of animals that remain safe when administered intraperitoneally in mice (total no of deaths =750); 3/3; format: functional
TRAMP-C2H = test: Inhibitory concentration to inhibit growth of C2H prostate cancer cell line by using MTT assay; format: functional, cell-based; details: Mus musculus; outline: as §1
Mus musculus [10] = species: Mus musculus; test: Compound was tested for weight gain in mice; reduced; format: functional, organism-based
Mus musculus [11] = test: Compound was tested for number of animals that remain safe when administered intraperitoneally in mice (total no of deaths =250); 1/3; format: functional
Mus musculus [12] = test: Compound was tested for number of animals that remain safe when administered intraperitoneally in mice (total no of deaths =500); 3/3; format: functional
Mus musculus [13] = test: Compound was tested for number of animals that remain safe when administered intraperitoneally in mice (total no of deaths =750); 2/3; format: functional

Which Activity (Mus musculus [1]) does the source give for `C[C@H]1[C@H](OC(=O)CCC(=O)[O-])O[C@@H]2O[C@@]3(C)CC[C@H]4[C@H](C)CC[C@@H]1[C@@]24OO3.[Na+]` [SODIUM ARESUNATE] here?
Its Activity is “Weight gain markedly reduced”.

And the EC50 (Plasmodium falciparum)?
The EC50 was 0.0015 µM.

What about the selectivity ratio [2] of the same compound?
Its selectivity ratio is 23.

What about the Deaths (Mus musculus [3]) of the same compound?
The Deaths was 0 deaths.

And the Deaths (Mus musculus [4])?
The Deaths was 1 deaths.

What about the Deaths (Mus musculus [5]) of the same compound?
Its Deaths is 3 deaths.

Which EC50 (Plasmodium falciparum) does the source give for `C[C@@H]1CC[C@H]2[C@@H](C)C(=O)O[C@@H]3O[C@@]4(C)CC[C@@H]1[C@]32OO4` [ARTEMISININ] here?
The EC50 was 0.0088 µM.

With `C[C@H]1[C@H](OC(=O)CCC(=O)OCC(COC(=O)CCC(=O)O[C@@H]2O[C@@H]3O[C@]4(C)CC[C@H]5[C@H](C)CC[C@@H]([C@H]2C)[C@@]35OO4)C(=O)O)O[C@@H]2O[C@]3(C)CC[C@H]4[C@H](C)CC[C@@H]1[C@@]24OO3` (stereo not given in full) as the compound, how does the IC50 (C2G cell line) read?
Its IC50 is 0.134 µM.

And the IC50 (TRAMP-C1A)?
Its IC50 is 0.159 µM.

And the IC50 (C2D cell line)?
Its IC50 is 0.231 µM.

What about the Therapeutic index (Mus musculus [6]) of the same compound?
The Therapeutic index was 0 mg/kg.

What about the Therapeutic index (Mus musculus [7]) of the same compound?
Its Therapeutic index is 0 mg/kg.

What about the Therapeutic index (Mus musculus [8]) of the same compound?
The Therapeutic index was 1 mg/kg.

What about the Therapeutic index (Mus musculus [9]) of the same compound?
The Therapeutic index was 3 mg/kg.

And the EC50 (Plasmodium falciparum)?
The EC50 was 0.0024 µM.

And the selectivity ratio [2]?
The selectivity ratio was 167.

And the IC50 (TRAMP-C2H)?
The IC50 was 0.116 µM.

Which results are given for `Nc1ccn([C@@H]2O[C@H](CO)[C@@H](O)C2(F)F)c(=O)n1` [GEMCITABINE HYDROCHLORIDE]?
IC50 (C2G cell line): 0.0037 µM; IC50 (TRAMP-C1A): 0.009 µM; IC50 (C2D cell line): 0.0119 µM; IC50 (TRAMP-C2H): 0.0047 µM

Which results are given for `C[C@H]1[C@H](OC(=O)CCC(=O)OCC(CO)COC(=O)CCC(=O)O[C@@H]2O[C@@H]3O[C@]4(C)CC[C@H]5[C@H](C)CC[C@@H]([C@H]2C)[C@@]35OO4)O[C@@H]2OC3(C)CC[C@H]4[C@H](C)CC[C@@H]1[C@@]24OO3` (single isomer, unassigned)?
IC50 (C2G cell line): 0.0154 µM; IC50 (TRAMP-C1A): 0.0233 µM; IC50 (C2D cell line): 0.0185 µM; IC50 (TRAMP-C2H): 0.0092 µM

Which IC50 (C2G cell line) does the source give for `C[C@H]1[C@H](OC(=O)CCC(=O)OCC(COC(=O)CCC(=O)O[C@@H]2O[C@@H]3O[C@]4(C)CC[C@H]5[C@H](C)CC[C@@H]([C@H]2C)[C@@]35OO4)COC(=O)c2cc[n+]([O-])cc2)O[C@@H]2O[C@]3(C)CC[C@H]4[C@H](C)CC[C@@H]1[C@@]24OO3` (stereo not given in full) here?
The IC50 was 0.0474 µM.

What about the IC50 (TRAMP-C1A) of the same compound?
The IC50 was 0.0846 µM.

What about the IC50 (C2D cell line) of the same compound?
The IC50 was 0.0621 µM.

What about the Activity (Mus musculus [10]) of the same compound?
Its Activity is “Weight gain reduced”.

And the Therapeutic index (Mus musculus [6])?
Its Therapeutic index is 0 mg/kg.

What about the Therapeutic index (Mus musculus [11]) of the same compound?
The Therapeutic index was 1 mg/kg.

And the Therapeutic index (Mus musculus [12])?
The Therapeutic index was 3 mg/kg.

And the Therapeutic index (Mus musculus [13])?
The Therapeutic index was 2 mg/kg.

And the EC50 (Plasmodium falciparum)?
The EC50 was 0.00053 µM.

And the selectivity ratio [2]?
Its selectivity ratio is 156.

What about the IC50 (TRAMP-C2H) of the same compound?
Its IC50 is 0.0361 µM.

With `COc1cccc2c1C(=O)c1c(O)c3c(c(O)c1C2=O)C[C@@](O)(C(=O)CO)C[C@@H]3O[C@H]1C[C@H](N)[C@H](O)[C@H](C)O1` [DOXORUBICIN] as the compound, how does the IC50 (C2G cell line) read?
Its IC50 is 0.0287 µM.

What about the IC50 (TRAMP-C1A) of the same compound?
The IC50 was 0.0759 µM.

And the IC50 (C2D cell line)?
Its IC50 is 0.0465 µM.

What about the IC50 (TRAMP-C2H) of the same compound?
Its IC50 is 0.0303 µM.
